According to ChEMBL document CHEMBL4665803, “Discovery of Covalent Inhibitors Targeting the Transcriptional Enhanced Associate Domain Central Pocket” (J Med Chem, 2020):
The source made the active and inactive calls. No cut-off for these calls is given here.

Key:
[1] = target: T1, Transcriptional enhancer factor TEF-3 (Homo sapiens, UniProt Q15561); assay: Inhibition of CPM binding to N-terminal His6-tagged human TEAD4 (217 to 434 residues) expressed in Escherichia coli BL21-CodonPlus (DE3)-RIPL cells at 12.5 uM preincubated for 10 mins followed by CPM addition and measured after 1 hr by fluorescence assay relative to control; conditions: time 70.0 min
T1 sequence (Q15561 whole entry, the tested form may be a part): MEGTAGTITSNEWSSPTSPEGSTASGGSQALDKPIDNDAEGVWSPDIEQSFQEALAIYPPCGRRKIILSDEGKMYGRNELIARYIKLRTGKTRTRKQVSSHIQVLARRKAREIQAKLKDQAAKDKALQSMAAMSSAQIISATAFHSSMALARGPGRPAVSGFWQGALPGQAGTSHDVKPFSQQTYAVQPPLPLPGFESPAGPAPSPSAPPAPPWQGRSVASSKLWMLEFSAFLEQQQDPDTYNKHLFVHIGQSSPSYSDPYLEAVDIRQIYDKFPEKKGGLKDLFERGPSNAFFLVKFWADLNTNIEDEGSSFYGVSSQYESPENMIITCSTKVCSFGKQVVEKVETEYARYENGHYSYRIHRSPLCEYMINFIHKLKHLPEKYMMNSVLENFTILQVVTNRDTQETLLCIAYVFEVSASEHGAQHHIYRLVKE

[2] = target: T1, Transcriptional enhancer factor TEF-3; assay: Inhibition of CPM binding to N-terminal His6-tagged human TEAD4 (217 to 434 residues) expressed in Escherichia coli BL21-CodonPlus (DE3)-RIPL cells preincubated for 10 mins followed by CPM addition and measured after 1 hr by fluorescence assay; conditions: for inhibition: time 70.0 min
[3] = target: T1, Transcriptional enhancer factor TEF-3; assay: Inhibition of FITC-labeled palmitate tracer binding to N-terminal His6-tagged human TEAD4 (217 to 434 residues) expressed in Escherichia coli BL21-CodonPlus (DE3)-RIPL cells preincubated for 10 mins followed by FITC-labeled palmitate tracer addition and measured after 1 hr by fluorescence assay
Summary of the method: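 FP competition in 25 mM HEPES, 150 mM NaCl, pH 6.5: serially diluted compound preincubated 10 min at room temperature with nonacylated hTEAD4, then FITC-palmitate tracer added (final 50 nM protein, 10 nM tracer); shaken 1 h at room temperature, FP at Ex/Em 485/535 nm. Tracer Kd from saturation binding.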

[4] = target: T1, Transcriptional enhancer factor TEF-3; assay: Selectivity ratio of apparent IC50 for inhibition of CPM binding to N-terminal His6-tagged human TEAD4 (217 to 434 residues) expressed in Escherichia coli BL21-CodonPlus (DE3)-RIPL cells to IC50 for inhibition of FITC-labeled palmitate tracer binding to N-terminal His6-tagged human TEAD4 (217 to 434 residues) expressed in Escherichia coli BL21-CodonPlus (DE3)-RIPL cells
[5] = target: T1, Transcriptional enhancer factor TEF-3; assay: Binding affinity to nonacylated N-terminal His6-tagged human TEAD4 (217 to 434 residues) expressed in Escherichia coli BL21-CodonPlus (DE3)-RIPL cells assessed as melting temperature at 80 uM after 10 mins by SYPRO orange dye-based differential scanning fluorimetry method (reference value: 41 degreeC)
[6] = target: T1, Transcriptional enhancer factor TEF-3; assay: Binding affinity to nonacylated N-terminal His6-tagged human TEAD4 (217 to 434 residues) expressed in Escherichia coli BL21-CodonPlus (DE3)-RIPL cells assessed as inhibition of protein-FAM-YAP (50 to 100 residues) interaction preincubated for 10 mins followed by FAM YAP addition and measured after 1 hr by fluorescence assay
Summary of the method: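 FP competition in PBS pH 7.5: serially diluted compound preincubated 10 min at room temperature with TEAD4 protein, then FAM-YAP50–100 added; shaken 1 h at room temperature, FP read at Ex/Em 485/535 nm. Final FAM/protein: nonacylated hTEAD4 2 nM/5 nM; acylated hTEAD4 3 nM/15 nM. Compound stocks 10 mM in DMSO. IC50 from curve fitting.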

[7] = target: T1, Transcriptional enhancer factor TEF-3; assay: Binding affinity to nonacylated N-terminal His6-tagged human TEAD4 (217 to 434 residues) expressed in Escherichia coli BL21-CodonPlus (DE3)-RIPL cells at 8 equiv after 1 hr by ESI-MS spectrophotometric analysis
Summary of the method: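 Whole-protein ESI–MS: 1 μM hTEAD4 incubated 1 h at room temperature with 8 equiv compound in 25 mM HEPES, 150 mM NaCl, pH 6.5; centrifuged, injected via online desalting column to UPLC-MS; masses deconvoluted to detect adducts.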

[8] = target: Transcriptional enhancer factor TEF-3 (Mus musculus) (UniProt Q62296); assay: Binding affinity to nonacylated mouse TEAD4 at 0.5 mM by 1H-15N HSQC spectra analysis
Transcriptional enhancer factor TEF-3 (Mus musculus), sequence (Q62296 whole entry): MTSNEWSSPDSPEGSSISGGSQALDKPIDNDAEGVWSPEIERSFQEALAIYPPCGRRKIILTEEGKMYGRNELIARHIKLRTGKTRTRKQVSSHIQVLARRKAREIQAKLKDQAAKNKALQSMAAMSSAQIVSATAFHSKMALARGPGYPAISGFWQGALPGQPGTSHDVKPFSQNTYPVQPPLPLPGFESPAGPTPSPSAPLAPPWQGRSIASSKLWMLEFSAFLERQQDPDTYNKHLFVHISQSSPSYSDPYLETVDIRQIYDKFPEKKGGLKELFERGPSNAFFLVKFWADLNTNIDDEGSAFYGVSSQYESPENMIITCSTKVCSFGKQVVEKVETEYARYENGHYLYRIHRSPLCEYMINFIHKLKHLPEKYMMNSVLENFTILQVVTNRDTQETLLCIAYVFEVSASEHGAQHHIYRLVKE
Summary of the method: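 1H–15N HSQC of 13C/15N-labeled mTEAD4, deacylated with hydroxylamine; spectra with DMSO or compound (0.5 mM) recorded at 37 °C on a 600 MHz cryoprobe instrument in 20 mM HEPES pH 7.3, 150 mM NaCl, 1 mM DTT; spectra overlaid.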

[9] = target: T1, Transcriptional enhancer factor TEF-3; assay: Inhibition of TEAD4 in HEK293 cells assessed as reduction in ANKRD1 mRNA expression at 1 uM measured after 6 hrs by SYBR green dye based RT-PCR analysis relative to control; assay type: cell-based
Summary of the method: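 HEK293 cells treated with DMSO or compound for 6 h; ANKRD1 mRNA measured by RT-qPCR relative to the DMSO control.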

SMILES: O=c1cc(CO)oc(C(Nc2cccc(F)c2)c2ccccn2)c1O (configuration not stated)
- inhibition [1]: > 50%
- IC50 ([2]; read-out: IC50): 8.7 µM

SMILES: O=c1cc(CO)oc(C(Nc2ncccn2)c2ccccc2)c1O (configuration not stated)
- inhibition [1]: > 50%
- IC50 [3]: 13.4 µM
- IC50 ([2]; read-out: IC50(app)): > 100 µM

SMILES: NC(=O)c1ccc(NC(c2ccccc2)c2oc(CO)cc(=O)c2O)cc1 (configuration not stated)
- inhibition [1]: > 50%
- IC50 [3]: 0.3 µM
- IC50 ([2]; read-out: IC50(app)): 1.7 µM

SMILES: O=c1cc(CO)oc(C(Nc2ccccc2)c2ccc3ccccc3c2)c1O (configuration not stated)
- inhibition [1]: > 50%
- IC50 [3]: 0.2 µM
- IC50 ([2]; read-out: IC50(app)): 1.1 µM

SMILES: O=c1cc(CO)oc(C(Nc2ccccc2)c2ccccc2F)c1O (configuration not stated)
- inhibition [1]: > 50%
- IC50 [3]: 0.1 µM
- IC50 ([2]; read-out: IC50(app)): 0.7 µM

SMILES: O=c1cc(CO)oc(CNc2ccccc2)c1O
- inhibition [1]: > 50%
- IC50 [3]: 36.4 µM
- IC50 ([2]; read-out: IC50(app)): > 100 µM

SMILES: COc1c(C(Nc2ccccc2)c2ccccc2)oc(CO)cc1=O (configuration not stated)
- Ratio IC50 [4]: > 200
- Tm [5]: 41 °C
- inhibition [1]: < 50%
- IC50 [6]: 9.5 µM
- Activity [7]: inactive
- IC50 [3]: 41.6 µM
- IC50 ([2]; read-out: IC50(app)): > 100 µM
- Activity [8]: inactive
- inhibition [9]: inactive

SMILES: O=c1cc(CO)oc(CN2CCN(c3ccccn3)CC2)c1O
- inhibition [1]: < 50%
- IC50 ([2]; read-out: IC50): > 100 µM

SMILES: O=c1cc(CO)oc(C(Nc2cccc(F)c2)c2ccccc2)c1O (configuration not stated)
- inhibition [1]: > 50%
- IC50 [3]: 0.2 µM
- IC50 ([2]; read-out: IC50(app)): 1.5 µM

SMILES: O=c1cc(CO)oc(C(Nc2ccccn2)c2ccccn2)c1O (configuration not stated)
- inhibition [1]: > 50%
- IC50 [3]: 16 µM
- IC50 ([2]; read-out: IC50(app)): > 100 µM

SMILES: CC(C)c1ccc(C(Nc2ccccc2)c2oc(CO)cc(=O)c2O)cc1 (configuration not stated)
- inhibition [1]: > 50%
- IC50 [3]: 0.2 µM
- IC50 ([2]; read-out: IC50(app)): 1 µM

SMILES: O=c1cc(CO)oc(C(Nc2ccccn2)c2ccc(Br)cc2)c1O (configuration not stated)
- Tm [5]: 39 °C
- inhibition [1]: > 50%
- IC50 [3]: 0.4 µM
- IC50 ([2]; read-out: IC50(app)): 3.7 µM

SMILES: CC(C)C(Nc1ccccc1)c1oc(CO)cc(=O)c1O (configuration not stated)
- inhibition [1]: > 50%
- IC50 [3]: 38.1 µM
- IC50 ([2]; read-out: IC50(app)): > 100 µM

SMILES: CC(C)NC(c1ccccc1)c1oc(CO)cc(=O)c1O (configuration not stated)
- inhibition [1]: > 50%
- IC50 [3]: 1.5 µM
- IC50 ([2]; read-out: IC50(app)): 16.8 µM

SMILES: CSCC[C@H](NCc1oc(CO)cc(=O)c1O)C(=O)O
- inhibition [1]: < 50%
- IC50 ([2]; read-out: IC50): > 100 µM

SMILES: O=c1cc(CO)oc(C(Nc2ccccn2)c2ccccc2F)c1O (configuration not stated)
- inhibition [1]: > 50%
- IC50 [3]: 0.3 µM
- IC50 ([2]; read-out: IC50): 3.2 µM
- IC50 ([2]; read-out: IC50(app)): 3.2 µM

SMILES: O=C(O)c1ccccc1Nc1cccc(C(F)(F)F)c1
- inhibition [2]: Dose-dependent effect

SMILES: O=C(O)c1cccnc1Nc1cccc(C(F)(F)F)c1 [NIFLUMIC ACID]
- IC50 [3]: 5.9 µM
- IC50 ([2]; read-out: IC50(app)): 41.9 µM
- inhibition [2]: Dose-dependent effect

SMILES: O=c1cc(CO)oc(C(Nc2ccccc2)c2ccccn2)c1O (configuration not stated)
- inhibition [1]: > 50%
- IC50 [3]: 0.5 µM
- IC50 ([2]; read-out: IC50(app)): 18.9 µM

SMILES: O=c1cc(CO)oc(C(Nc2nccs2)c2ccccc2)c1O (configuration not stated)
- Tm [5]: 41 °C
- inhibition [1]: > 50%
- IC50 [3]: 5.6 µM
- IC50 ([2]; read-out: IC50(app)): 53.4 µM

SMILES: COc1c(C(Nc2ccccn2)c2ccccc2F)oc(CO)cc1=O (configuration not stated)
- Ratio IC50 [4]: > 200
- inhibition [1]: < 50%
- IC50 [3]: 49.9 µM
- IC50 ([2]; read-out: IC50(app)): > 100 µM

SMILES: O=c1cc(CO)oc(C(NCc2ccccc2)c2ccccc2)c1O (configuration not stated)
- inhibition [1]: > 50%
- IC50 [3]: 0.4 µM
- IC50 ([2]; read-out: IC50(app)): 4 µM

SMILES: CCCCCCCCCCCCCCCC(=O)O
- inhibition [2]: Dose-dependent effect

SMILES: O=C(CCl)c1ccccc1Nc1cccc(C(F)(F)F)c1
- IC50 [3]: 14.1 µM
- IC50 ([2]; read-out: IC50(app)): 0.8 µM
- inhibition [2]: Dose-dependent effect

SMILES: O=c1cc(CO)oc(C(Nc2nc3ccccc3[nH]2)c2ccccc2)c1O (configuration not stated)
- inhibition [1]: > 50%
- IC50 [3]: 6.4 µM
- IC50 ([2]; read-out: IC50(app)): > 100 µM

SMILES: Cc1ccc(C(Nc2ccccc2)c2oc(CO)cc(=O)c2O)cc1 (configuration not stated)
- inhibition [1]: > 50%
- IC50 [3]: 0.2 µM
- IC50 ([2]; read-out: IC50(app)): 1.3 µM

SMILES: O=c1cc(CO)oc(C(c2ccccc2)N2Cc3ccccc3C2)c1O (configuration not stated)
- inhibition [1]: > 50%
- IC50 [3]: 0.9 µM
- IC50 ([2]; read-out: IC50(app)): 13.2 µM

SMILES: O=c1cc(CO)oc(C(Nc2ccccc2)c2ccc(Br)cc2)c1O (configuration not stated)
- inhibition [1]: > 50%
- IC50 [3]: 0.2 µM
- IC50 ([2]; read-out: IC50(app)): 1.2 µM

SMILES: NC(=O)c1ccc(C(Nc2ccccc2)c2oc(CO)cc(=O)c2O)cc1 (configuration not stated)
- inhibition [1]: > 50%
- IC50 [3]: 0.3 µM
- IC50 ([2]; read-out: IC50(app)): 1.5 µM

SMILES: NC(=O)c1ccc(NC(c2ccccn2)c2oc(CO)cc(=O)c2O)cc1 (configuration not stated)
- inhibition [1]: > 50%
- IC50 [3]: 1.1 µM
- IC50 ([2]; read-out: IC50(app)): 9.2 µM

SMILES: O=c1cc(CO)oc(C(Nc2nccs2)c2ccc(F)cc2)c1O (configuration not stated)
- inhibition [1]: > 50%
- IC50 ([2]; read-out: IC50): 43.1 µM

SMILES: O=c1cc(CO)oc(C(Nc2ccccn2)c2cccnc2)c1O (configuration not stated)
- inhibition [1]: > 50%
- IC50 [3]: 14.7 µM
- IC50 ([2]; read-out: IC50(app)): > 100 µM

SMILES: O=c1cc(CO)oc(C(Nc2ccccc2)C2CCCCC2)c1O (configuration not stated)
- inhibition [1]: > 50%
- IC50 [3]: 22.6 µM
- IC50 ([2]; read-out: IC50(app)): > 100 µM

SMILES: Cc1ccnc(NC(c2ccccc2)c2oc(CO)cc(=O)c2O)c1 (configuration not stated)
- inhibition [1]: > 50%
- IC50 [3]: 0.3 µM
- IC50 ([2]; read-out: IC50(app)): 2.4 µM

SMILES: CCOC(=O)C1CCCN(Cc2oc(CO)cc(=O)c2O)C1 (configuration not stated)
- inhibition [1]: < 50%
- IC50 ([2]; read-out: IC50): > 100 µM

SMILES: O=c1cc(CO)oc(C(Nc2ccccn2)c2ccccc2)c1O (configuration not stated)
- inhibition [1]: > 50%
- IC50 [3]: 0.3 µM
- IC50 ([2]; read-out: IC50(app)): 3.1 µM

SMILES: O=c1cc(CO)oc(C(Nc2ccccc2)c2ccc(F)cc2)c1O (configuration not stated)
- inhibition [1]: > 50%
- IC50 [3]: 0.3 µM
- IC50 ([2]; read-out: IC50(app)): 1.9 µM
